SENP1 inh – inhibitors of human SENP1 SUMO protease catalytic domain; recombinant SENP1 catalytic domain, CyPet-SUMO1-YPet FRET cleavage; inhibition, % at 10 µM; hit rate 0.21% among 360,000;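 active = inhibition at least 30% at 10 µM, raw YFP signal under a set limit, fluorescence ratio 0.5 to 1.5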;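 also: 0% = enzyme with DMSO and 100% = no enzyme wells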
Target sequence (Q9P0U3 419-644 limits assumed): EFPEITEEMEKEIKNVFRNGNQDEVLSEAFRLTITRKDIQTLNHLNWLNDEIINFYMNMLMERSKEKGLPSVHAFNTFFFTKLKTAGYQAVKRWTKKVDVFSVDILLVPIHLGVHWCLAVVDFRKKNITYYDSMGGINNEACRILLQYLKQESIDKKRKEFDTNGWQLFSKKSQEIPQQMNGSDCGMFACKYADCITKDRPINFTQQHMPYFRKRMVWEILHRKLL
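system = hSENP1 catalytic domain, recombinant | reagent = SFCypet-SUMO1-SFYpet substrate at 25 nM | doses = one dose per compound, 10 µM, 0.5% DMSO | incubation = enzyme reaction for 50 min at room temperature, dark | measured by = FRET, CFP and YFP emission | controls = no-enzyme low, enzyme-DMSO high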
SENP7 block – blocks the human protease SENP7 | hit rate 1.5% among 330,000 | inhibition, % at 5 µM | recombinant SENP7, Z-RLRGG-aminoluciferin luminescence, 40 min | Q9BQF6;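 active = inhibition above about 50% at the single test dose, limit read from the data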;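 also: plate controls were DMSO with enzyme for no effect and no enzyme buffer wells for full effect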
Target sequence (Q9BQF6 706-1050 limits assumed): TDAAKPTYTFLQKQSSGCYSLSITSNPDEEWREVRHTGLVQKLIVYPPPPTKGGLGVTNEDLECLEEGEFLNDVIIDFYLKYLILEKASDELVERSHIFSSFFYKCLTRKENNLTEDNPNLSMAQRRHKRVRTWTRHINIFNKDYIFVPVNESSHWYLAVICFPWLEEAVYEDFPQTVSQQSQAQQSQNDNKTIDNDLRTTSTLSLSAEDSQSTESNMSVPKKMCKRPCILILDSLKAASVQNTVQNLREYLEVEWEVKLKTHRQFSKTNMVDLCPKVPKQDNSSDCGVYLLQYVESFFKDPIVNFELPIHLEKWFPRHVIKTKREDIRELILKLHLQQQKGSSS
SENP8 block-1 – blocks human SENP8 cleavage of Nedd8 substrate; recombinant SENP8, Nedd8 substrate fluorescence; inhibition, % at 20 µM; hit rate 0.64% among 360,000; AID 602440; in the data active = inhibition mostly above about 40%, no sharp cut-off; inactive = mostly below about 27%
SENP8 block-2 – inhibitors of human SENP8 protease; Q96LD8; purified SENP8, Z-RLRGG-aminoluciferin cleavage, luminescence; inhibition, % at 10 µM; hit rate 1.2% among 330,000; AID 2540; in the data active = inhibition above about 50%
CendR NRP1 mod – alters CendR peptide binding to human NRP-1; O14786; FAM-RPARPAR peptide binding to NRP-1, fluorescence polarization; inhibition, % at 25 µM; hit rate 0.85% among 360,000; AID 602438;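 active = inhibition or corrected inhibition above about 18%, plus a signal ratio from 0.5 to 1.5, limit read from the data, passing the limit was not always enough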
SENP6 inh – inhibitors of human SENP6 protease. Q9GZR1. Recombinant SENP6 catalytic domain, aminoluciferin luminescence. inhibition, % at 10 µM. hit rate 1.8% among 330,000. AID 2599;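 active = inhibition above about 50% at the single tested dose, limit read from the data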;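 also: plate controls were DMSO wells with enzyme for no effect and DMSO wells lacking enzyme for full effect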
* hit, by the source's call; i = inactive; . = no result shown. Sampled rows, rich in hits. Any-hit rate of the full collection: about 3.3%.

SMILES | SENP1 inh | SENP7 block | SENP8 block-1 | SENP8 block-2 | CendR NRP1 mod | SENP6 inh
O=C1c2ccccc2C(=O)c2cc(N3CCCCC3)ccc21 | 95* | . | 44* | . | -36 | .
Cc1cccc(NS(=O)(=O)c2cccs2)c1 | 2 | -1 | 6 | 1 | 36* | -15
COc1ccc(C/C(C)=N/NC(=S)Nc2ccc(Cl)cc2)cc1 | 1 | 3 | 10 | -3 | 41* | 1
CCc1nc2c(OCc3ccc(F)cc3)cccn2c1N(C)C(=O)COc1ccccc1 | -2 | . | 8 | . | -11 | .
COc1ccccc1-c1nnc(SCC(=O)NC2CCS(=O)(=O)C2)n1N (stereo unspecified) | 2 | -8 | 6 | -6 | 22* | -13
O=C(NCCC(F)(F)F)C1Cc2c(-c3ccc(Cl)cc3)ccnc2O1 (stereo unspecified) | 1 | . | 18 | . | 27* | .
CC1(C(=O)NS(=O)(=O)C2CC2)CCCN(C(=O)c2cc3ccccc3s2)C1 (stereo unspecified) | 2 | . | 18 | . | -6 | .
Nc1nc(CCl)nc(Nc2ccccc2)n1 | 0 | 6 | 22 | -15 | -6 | -13
Cc1cccc(NC(=O)COc2ccc(Br)cc2)n1 | 0 | 18 | 14 | -3 | 0 | 6
Cc1ccc(S(=O)(=O)N(C)c2ccc(OCC(=O)Nc3nc4ccccc4s3)cc2)cc1 | 1 | 3 | 0 | -4 | 25* | 6
Cc1cc(Br)cn2c(Cc3ccsc3)c(-c3ccco3)nc12 | 0 | . | -27 | . | -82 | .
COc1cc(OC)cc(C(=O)N2CCCC(Nc3ccc(F)cc3)C2)c1 (stereo unspecified) | 0 | -6 | 6 | -3 | 22* | -5
O=C(O)CSc1nnc(-c2ccc(Cl)cc2Cl)n1-c1ccc(Cl)cc1 | 1 | -9 | 14 | 9 | 26* | -8
Cc1ccc(CNC(=O)C2CCC(=O)N(Cc3cccc(F)c3)C2)s1 (stereo unspecified) | -1 | . | 9 | . | 4 | .
Cc1ccc(NC(=O)c2ccc3c(c2)S(=O)(=O)c2ccccc2C3=O)cc1S(=O)(=O)N1CCOCC1 | 3 | 3 | 22 | 13 | 29* | 9
COc1cc(C=C2CCCC(=Cc3ccc(OCC4CO4)c(OC)c3)C2=O)ccc1OCC1CO1 (stereo unspecified) | -34 | . | -3 | . | -18 | .
N=c1oc2ccccc2cc1C(=O)Nc1ccc(F)cc1 | -5 | . | 20 | . | 5 | .
CCOC(=O)C[C@H]1c2cc(F)ccc2S(=O)(=O)N1C1CCCCC1 | 1 | 3 | 8 | -8 | 26* | -24
C#CCOCCOCCOCCNc1nc(N2CCN(C(=O)CCCCCCCCCCNC(=O)[C@H]([C@@H](C)CC)n3cc(CCCCN=C(N)N)nn3)CC2)nc(N2CCN(C(=O)CCCCCCCCCCNC(=O)[C@H](CO)n3cc(CCCCCN)nn3)CC2)n1 | -3 | 7 | 24 | -6 | 28* | -32
CCCc1nc2c(=O)n(C)c(=O)nc-2n(C)n1 | 34* | . | 120* | . | 14 | .
Nc1ccc(OCc2ccco2)cc1 | 0 | 54* | 19 | 2 | 4 | 2
CCCCC(=O)N(C)c1c(CC)nc2c(OCC(=O)N3CCOCC3)cccn12 | -4 | . | -7 | . | 0 | .
Cn1c(/C=C/c2ccc(Cl)cc2)c([N+](=O)[O-])c(=O)n(C)c1=O | 34* | 8 | 5 | 10 | -7 | -1
CC1CCc2cc(F)ccc2N1C(=O)CCC(=O)O (stereo unspecified) | 4 | 9 | 20 | -3 | 25* | -25
CCC(CC)C(C(=O)NCc1ccccc1)N1CCN(c2cccc(C)c2C)CC1 (stereo unspecified) | -1 | . | 31 | . | 7 | .
SMILES | SENP1 inh | SENP7 block | SENP8 block-1 | SENP8 block-2 | CendR NRP1 mod | SENP6 inh
O=C(NCCNC(=O)c1ccc(Br)o1)c1ccc(Br)o1 | 0 | 0 | 11 | -5 | 8 | -8
O=C(COC(=O)c1ccc(Cl)nc1)NC1CCCc2ccccc21 (stereo unspecified) | -4 | 6 | 6 | -13 | 15 | -2
Cc1cccc(/C=N/c2sc3c(c2C(=O)OC(C)(C)C)CCN(C)C3)c1O | -36 | 4 | -11 | 2 | 31* | -1
Oc1ccc2oc3c(c2c1)CCCC3 | 1 | 0 | 1 | 2 | 28* | 1
O=[N+]([O-])c1cccc(C=Nc2cc3c(cc2Br)OCCO3)c1 | 0 | . | 10 | . | 27* | .
COc1ccccc1CNC(=O)[C@H](C)NC(=O)C1CCN(C(=O)[C@@H](N)Cc2ccccc2)CC1 | 1 | -4 | 18 | 3 | -9 | -19
COc1cc(-c2nnc(SCC(=O)Nc3ccc(C(=O)O)cc3)o2)cc(OC)c1OC | 1 | -1 | -4 | 4 | 31* | -5
Cc1cccc(N(C(=O)Cn2nnc3ccccc32)C(C(=O)NCc2ccco2)c2ccncc2)c1 (stereo unspecified) | 0 | 13 | 11 | -11 | 0 | 2
COc1ccc(/C=C2\SC(=S)N(CCC(=O)NC3CCCC3)C2=O)cc1OC | -16 | 6 | 23 | 1 | 22* | -8
Cc1noc(C)c1-c1ccc(C(=O)NCCN2CCOCC2)c2occc12 | 0 | . | -31 | . | -14 | .
CC(/C=N/Nc1nnc(C)c(=O)[nH]1)=C\c1ccccc1 | 2 | 2 | 6 | 1 | 24* | -20
CO[C@H]1CN(C)C(=O)c2cc(NC(=O)c3ccccc3)ccc2OC[C@H](C)NC[C@@H]1C | 3 | . | 15 | . | -8 | .
O=c1[nH]c(-c2ccco2)nc2sc3c(c12)CCCC3 | -9 | 26 | -53 | 11 | -1 | 51*
O=C(CN1C(=O)NC2(CCCCCC2)C1=O)c1ccc(Cl)s1 | 1 | -1 | -2 | 3 | 0 | -2
Cc1ccc(Cl)c(NC(=O)CSc2cccc[n+]2[O-])c1Cl | 3 | 6 | -10 | 8 | 28* | 12
O=C1N(c2ccccc2)c2ccccc2[C@]12C[C@H](O)CO2 | 1 | . | 13 | . | 6 | .
Cc1cc(C)cc(OCCNC(=O)C(C)N2C(=O)c3ccccc3C2=O)c1 (stereo unspecified) | 2 | 1 | 7 | 5 | 22* | 5
CCCCCC[n+]1ccccc1/C=C/c1ccc(N(C)C)cc1 | 31 | . | 34 | . | 124 | .
CSCCC(C(=O)NC(C)(C)C)n1c(-c2cccc(NC(C)=O)c2)nc2ccccc21 (stereo unspecified) | -3 | . | -100 | . | -8 | .
O=[N+]([O-])c1cc(S(=O)(=O)N2CCCC2)ccc1NN=C1CCCCC1 | 3 | -1 | 23 | -10 | 2 | -9
CC1(C)CN(O)CCN1O | -1 | 4 | -10 | -1 | 25* | -14
O=C(Nc1ccc(C(=O)O)cc1)/C(=C\c1ccc2c(c1)OCO2)NC(=O)c1ccccc1Cl | 0 | . | i | . | 6 | .

Bioassay records deposited in PubChem by Sanford-Burnham Center for Chemical Genomics.
